Starred links: 1 amine or outer side, 2 acyl side, 3 side chain; linkers in the order of their positions; H or OH if unused. Positions of bridges follow the written chain, without caps; N, C: chain ends. Non-standard residues stand in square brackets, D forms with d. Residues, ends and D or L forms follow the SMILES beside them. X1 = O=C([C@@H](CCCCC=[*:3])N[*:1])[*:2]; X2 = O=C([C@H](CCCCCC=[*:3])N[*:1])[*:2]; Gla = N[C@@H](CC(C(=O)O)C(=O)O)C(=O)O; Aib = CC(C)(N)C(=O)O
What was measured:
RAW264.7 [1] = assay: Induction of [3H]cholesterol efflux in mouse RAW264.7 cells at 30 uM after 24 hrs by scintillation counting; type: functional, cell-based
[2] = Toxicity in human RBC assessed as hemolysis; type: cell-based, Erythrocyte; conditions: red blood cells (RBC)
Method in brief: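 Red blood cell lysis assay; cytotoxicity reported as IC50 in µM.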

RAW264.7 [3] = assay: Cytotoxicity against mouse RAW264.7 cells after 24 hrs by MTT assay; type: cell-based; conditions: RAW264.7, 24 h
Method in brief: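 RAW macrophage cytotoxicity examined at peptide concentrations up to 160 µM.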

RAW264.7 [4] = assay: Induction of [3H]cholesterol efflux in mouse RAW264.7 cells after 24 hrs by scintillation counting; type: functional, cell-based
Method in brief: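 Cholesterol efflux from RAW macrophages; EC50 reported in µM as the mean of three experiments.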

[5] = Mus musculus, RAW264.7, read-out: EC50

EC50 (RAW264.7 [4]; [5]) | EC50 (RAW264.7 [4]; raw264.7) | Molecule | cholesterol efflux (RAW264.7 [1]) | IC50 [2] | IC50 (RAW264.7 [3])
– | – | CC(C)C[C@H](NC(=O)[C@H](CCCCN)NC(=O)[C@H](CCC(N)=O)NC(=O)[C@H](CCCCN)NC(=O)[C@H]1CCC/C=C\CCC[C@@H](NC(=O)[C@H](CCC(=O)O)NC(=O)[C@H](CC(N)=O)NC(=O)[C@H](CC(C)C)NC(=O)[C@H](CCCCN)NC(=O)[C@H](CCC(=O)O)NC(=O)[C@H](CCCNC(=N)N)NC(=O)[C@H](Cc2ccccc2)NC(=O)[C@H](CCC(=O)O)NC(=O)[C@H](CC(=O)O)NC(=O)[C@H](CC(C)C)NC(=O)[C@@H](NC(=O)[C@@H]2CCCN2)C(C)C)C(=O)N[C@@H](CC(C)C)C(=O)N[C@@H](CCC(=O)O)C(=O)N[C@@H](C)C(=O)N1)C(=O)N[C@@H](CCCCN)C(=O)O | 2% | > 160 µM | > 160 µM
46 µM | – | C=CCCC[C@@H](NC(=O)[C@H](CCC(=O)O)NC(=O)[C@H](CC(N)=O)NC(=O)[C@H](CC(C)C)NC(=O)[C@@H](CCCC=C)NC(=O)[C@H](CCC(=O)O)NC(=O)[C@H](CCCNC(=N)N)NC(=O)[C@H](Cc1ccccc1)NC(=O)[C@H](CCC(=O)O)NC(=O)[C@H](CC(=O)O)NC(=O)[C@H](CC(C)C)NC(=O)[C@@H](NC(=O)[C@@H]1CCCN1)C(C)C)C(=O)N[C@@H](CC(C)C)C(=O)N[C@@H](CCC(=O)O)C(=O)N[C@@H](C)C(=O)N[C@@H](CC(C)C)C(=O)N[C@@H](CCCCN)C(=O)N[C@@H](CCC(N)=O)C(=O)N[C@@H](CCCCN)C(=O)N[C@@H](CC(C)C)C(=O)N[C@@H](CCCCN)C(=O)O | – | > 160 µM | > 160 µM
10 µM | – | CC(C)C[C@H](NC(=O)[C@H](C)NC(=O)[C@H](CCC(=O)O)NC(=O)[C@H](CC(C)C)NC(=O)[C@H]1CCC/C=C\CCC[C@@H](NC(=O)[C@H](CCC(=O)O)NC(=O)[C@H](CCCNC(=N)N)NC(=O)[C@H](Cc2ccccc2)NC(=O)[C@H](CCC(=O)O)NC(=O)[C@H](CC(=O)O)NC(=O)[C@H](CC(C)C)NC(=O)[C@@H](NC(=O)[C@@H]2CCCN2)C(C)C)C(=O)N[C@@H](CC(C)C)C(=O)N[C@@H](CC(N)=O)C(=O)N[C@@H](CCC(=O)O)C(=O)N1)C(=O)N[C@@H](CCCCN)C(=O)N[C@@H](CCC(N)=O)C(=O)N[C@@H](CCCCN)C(=O)N[C@@H](CC(C)C)C(=O)N[C@@H](CCCCN)C(=O)O | – | > 160 µM | > 160 µM
1.3 µM | – | C=CCCCCC[C@H](NC(=O)[C@H](CCC(=O)O)NC(=O)[C@H](CC(=O)O)NC(=O)[C@H](CC(C)C)NC(=O)[C@@H](NC(=O)[C@@H]1CCCN1)C(C)C)C(=O)N[C@@H](CCCNC(=N)N)C(=O)N[C@@H](CCC(=O)O)C(=O)N[C@@H](CCCCN)C(=O)N[C@@H](CC(C)C)C(=O)N[C@@H](CC(N)=O)C(=O)N[C@H](CCC(=O)O)C(=O)N[C@@H](CCCCC=C)C(=O)N[C@H](CC(C)C)C(=O)N[C@H](CCC(=O)O)C(=O)N[C@H](C)C(=O)N[C@H](CC(C)C)C(=O)N[C@H](CCCCN)C(=O)N[C@H](CCC(N)=O)C(=O)N[C@H](CCCCN)C(=O)N[C@H](CC(C)C)C(=O)N[C@H](CCCCN)C(=O)O | – | > 160 µM | > 160 µM
– | Not Active | CC(C)C[C@H](NC(=O)[C@H](C)NC(=O)[C@H](CCC(=O)O)NC(=O)[C@H](CC(C)C)NC(=O)[C@@H]1CCC/C=C\CCC[C@@H](NC(=O)[C@H](CCC(=O)O)NC(=O)[C@H](CCCNC(=N)N)NC(=O)[C@H](Cc2ccccc2)NC(=O)[C@H](CCC(=O)O)NC(=O)[C@H](CC(=O)O)NC(=O)[C@H](CC(C)C)NC(=O)[C@@H](NC(=O)[C@@H]2CCCN2)C(C)C)C(=O)N[C@@H](CC(C)C)C(=O)N[C@@H](CC(N)=O)C(=O)N[C@@H](CCC(=O)O)C(=O)N1)C(=O)N[C@@H](CCCCN)C(=O)N[C@@H](CCC(N)=O)C(=O)N[C@@H](CCCCN)C(=O)N[C@@H](CC(C)C)C(=O)N[C@@H](CCCCN)C(=O)O | – | > 160 µM | > 160 µM
– | – | C=CCCC[C@@H](NC(=O)[C@H](C)NC(=O)[C@H](CCC(=O)O)NC(=O)[C@H](CC(C)C)NC(=O)[C@@H](CCCC=C)NC(=O)[C@H](CCC(=O)O)NC(=O)[C@H](CC(N)=O)NC(=O)[C@H](CC(C)C)NC(=O)[C@H](CCCCN)NC(=O)[C@H](CCC(=O)O)NC(=O)[C@H](CCCNC(=N)N)NC(=O)[C@H](Cc1ccccc1)NC(=O)[C@H](CCC(=O)O)NC(=O)[C@H](CC(=O)O)NC(=O)[C@H](CC(C)C)NC(=O)[C@@H](NC(=O)[C@@H]1CCCN1)C(C)C)C(=O)N[C@@H](CCCCN)C(=O)N[C@@H](CCC(N)=O)C(=O)N[C@@H](CCCCN)C(=O)N[C@@H](CC(C)C)C(=O)N[C@@H](CCCCN)C(=O)O | 3% | > 160 µM | > 160 µM
234 µM | – | CC(C)C[C@H](NC(=O)[C@H](C)NC(=O)[C@H](CCC(=O)O)NC(=O)[C@H](CC(N)=O)NC(=O)[C@H](CC(C)C)NC(=O)[C@H](CCCCN)NC(=O)[C@H](CCC(=O)O)NC(=O)[C@H](CCCNC(=N)N)NC(=O)[C@H](Cc1ccccc1)NC(=O)[C@H](CCC(=O)O)NC(=O)[C@H](CC(=O)O)NC(=O)[C@H](CC(C)C)NC(=O)[C@@H](NC(=O)[C@@H]1CCCN1)C(C)C)C(=O)N[C@@H](CC(C(=O)O)C(=O)O)C(=O)N[C@@H](C)C(=O)N[C@@H](CC(C)C)C(=O)N[C@@H](CCCCN)C(=O)N[C@@H](CCC(N)=O)C(=O)N[C@@H](CCCCN)C(=O)N[C@@H](CC(C)C)C(=O)N[C@@H](CCCCN)C(=O)O (H-PVLDEFREKLNEAL[Gla]ALKQKLK-OH) | – | 75 µM | > 160 µM
23 µM | – | CC(C)C[C@H](NC(=O)[C@H](CCCCN)NC(=O)[C@H](CCC(N)=O)NC(=O)[C@H](CCCCN)NC(=O)[C@H](CC(C)C)NC(=O)C(C)(C)NC(=O)[C@H](CCC(=O)O)NC(=O)[C@H](CC(C)C)NC(=O)C(C)(C)NC(=O)[C@H](CCC(=O)O)NC(=O)[C@H](CC(N)=O)NC(=O)[C@H](CC(C)C)NC(=O)[C@H](CCCCN)NC(=O)[C@H](CCC(=O)O)NC(=O)[C@H](CCCNC(=N)N)NC(=O)[C@H](Cc1ccccc1)NC(=O)[C@H](CCC(=O)O)NC(=O)[C@H](CC(=O)O)NC(=O)[C@H](CC(C)C)NC(=O)[C@@H](NC(=O)[C@@H]1CCCN1)C(C)C)C(=O)N[C@@H](CCCCN)C(=O)O (H-PVLDEFREKLNE[Aib]LE[Aib]LKQKLK-OH) | – | > 160 µM | > 160 µM
41 µM | – | CC(C)C[C@H](NC(=O)[C@H](C)NC(=O)[C@H](CC(C(=O)O)C(=O)O)NC(=O)[C@H](CC(C)C)NC(=O)C(C)(C)NC(=O)[C@H](CCC(=O)O)NC(=O)[C@H](CC(N)=O)NC(=O)[C@H](CC(C)C)NC(=O)[C@H](CCCCN)NC(=O)[C@H](CCC(=O)O)NC(=O)[C@H](CCCNC(=N)N)NC(=O)[C@H](Cc1ccccc1)NC(=O)[C@H](CCC(=O)O)NC(=O)[C@H](CC(=O)O)NC(=O)[C@H](CC(C)C)NC(=O)[C@@H](NC(=O)[C@@H]1CCCN1)C(C)C)C(=O)N[C@@H](CCCCN)C(=O)N[C@@H](CCC(N)=O)C(=O)N[C@@H](CCCCN)C(=O)N[C@@H](CC(C)C)C(=O)N[C@@H](CCCCN)C(=O)O (H-PVLDEFREKLNE[Aib]L[Gla]ALKQKLK-OH) | – | 75 µM | > 160 µM
142 µM | – | CC(C)C[C@H](NC(=O)[C@H](C)NC(=O)[C@H](CCC(=O)O)NC(=O)[C@H](CC(N)=O)NC(=O)[C@H](CC(C)C)NC(=O)[C@H](CCCCN)NC(=O)[C@H](CC(C(=O)O)C(=O)O)NC(=O)[C@H](CCCNC(=N)N)NC(=O)[C@H](Cc1ccccc1)NC(=O)[C@H](CCC(=O)O)NC(=O)[C@H](CC(=O)O)NC(=O)[C@H](CC(C)C)NC(=O)[C@@H](NC(=O)[C@@H]1CCCN1)C(C)C)C(=O)N[C@@H](CCC(=O)O)C(=O)N[C@@H](C)C(=O)N[C@@H](CC(C)C)C(=O)N[C@@H](CCCCN)C(=O)N[C@@H](CCC(N)=O)C(=O)N[C@@H](CCCCN)C(=O)N[C@@H](CC(C)C)C(=O)N[C@@H](CCCCN)C(=O)O (H-PVLDEFR[Gla]KLNEALEALKQKLK-OH) | – | 40 µM | > 160 µM
44 µM | – | CC(C)C[C@H](NC(=O)[C@H](C)NC(=O)[C@H](CCC(=O)O)NC(=O)[C@H](CC(C)C)NC(=O)C(C)(C)NC(=O)[C@H](CCC(=O)O)NC(=O)[C@H](CC(N)=O)NC(=O)[C@H](CC(C)C)NC(=O)[C@H](CCCCN)NC(=O)[C@H](CC(C(=O)O)C(=O)O)NC(=O)[C@H](CCCNC(=N)N)NC(=O)[C@H](Cc1ccccc1)NC(=O)[C@H](CCC(=O)O)NC(=O)[C@H](CC(=O)O)NC(=O)[C@H](CC(C)C)NC(=O)[C@@H](NC(=O)[C@@H]1CCCN1)C(C)C)C(=O)N[C@@H](CCCCN)C(=O)N[C@@H](CCC(N)=O)C(=O)N[C@@H](CCCCN)C(=O)N[C@@H](CC(C)C)C(=O)N[C@@H](CCCCN)C(=O)O (H-PVLDEFR[Gla]KLNE[Aib]LEALKQKLK-OH) | – | 75 µM | > 160 µM
2 µM | – | CC.CC(C)C[C@H](NC(=O)[C@H](C)NC(=O)[C@H](CCC(=O)O)NC(=O)[C@H](CC(C)C)NC(=O)[C@@H]1CCCCC/C=C\CCCC[C@@H](NC(=O)[C@H](CCC(=O)O)NC(=O)[C@H](CC(=O)O)NC(=O)[C@H](CC(C)C)NC(=O)[C@@H](NC(=O)[C@@H]2CCCN2)C(C)C)C(=O)N[C@@H](CCCNC(=N)N)C(=O)N[C@@H](CCC(=O)O)C(=O)N[C@@H](CCCCN)C(=O)N[C@@H](CC(C)C)C(=O)N[C@@H](CC(N)=O)C(=O)N[C@@H](CCC(=O)O)C(=O)N1)C(=O)N[C@@H](CCCCN)C(=O)N[C@@H](CCC(N)=O)C(=O)N[C@@H](CCCCN)C(=O)N[C@@H](CC(C)C)C(=O)N[C@@H](CCCCN)C(=O)O (H-PVLDE[X1]REKLNE[X2]LEALKQKLK-OH; staple (Z) 6-13) | – | > 160 µM | > 160 µM
– | Not Active | H-PVLDEFREKLNEELEALKQKLK-OH | – | 40 µM | > 160 µM

— ChEMBL document CHEMBL1153146, “Novel potent apoA-I peptide mimetics that stimulate cholesterol efflux and pre-beta particle formation in vitro” (Bioorg Med Chem Lett, 2010)
